Data from ChEMBL document CHEMBL3792308, “Synthesis and Evaluation of 2,6-Modified Purine 2'-C-Methyl Ribonucleosides as Inhibitors of HCV Replication” (ACS Med Chem Lett, 2016).

Tests used:
[1] = Cytotoxicity against human CEM cells after 6 days by trypan blue exclusion assay; format: cell-based; settings: CEM (CCRF-CEM) cells
[2] = Cytotoxicity against human PBMC after 6 days by trypan blue exclusion assay; format: cell-based; settings: PBMC (peripheral blood mononuclear cells)
[3] = Cytotoxicity against African green monkey Vero cells after 3 days by hemocytometry; format: cell-based; settings: chlorocebus sabaeus
[4] = Cytotoxicity against human HuH7 cells infected with HCV assessed as reduction in cellular rRNA level after 96 hrs by qRT-PCR analysis; format: cell-based, Huh-7
Summary of the method: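 Huh7 toxicity was read in the same wells as the replicon assay, by extracting and amplifying cellular rRNA alongside HCV RNA.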

Hepatitis C virus = experiment: Antiviral activity against HCV infected in HuH7 Clone B cells assessed as inhibition of viral replication after 5 days by RT-PCR method; format: functional, organism-based, Hepacivirus hominis; settings: 120 h
Summary of the method: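 Huh7 cells carrying a subgenomic HCV replicon; HCV RNA extracted and amplified to measure replication inhibition. Tested up to 10 μM, and EC50 and EC90 are reported.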

Structure (SMILES) | CC50 at 144 h [1] [µM] | CC50 at 144 h [2] [µM] | CC50 at 72 h [3] [µM] | CC50 at 96 h [4] [µM] | EC50 (Hepatitis C virus) [µM] | EC90 (Hepatitis C virus) [µM]
C=C(OCC)c1nc(N)nc2c1ncn2[C@@H]1O[C@H](COP(=O)(N[C@@H](C)C(=O)OCC)Oc2ccccc2)[C@@H](O)[C@@]1(C)O (some centres not stated) | > 100 | > 100 | > 100 | > 10 | > 10 | > 10
C[C@@]1(O)[C@H](O)[C@@H](CO)O[C@H]1n1cnc2c(N)nc(N=[N+]=[N-])nc21 | > 100 | > 100 | > 100 | > 10 | > 10 | > 10
C[C@@]1(O)[C@H](O)[C@@H](CO)O[C@H]1n1cnc2c(NO)nc(N)nc21 | > 100 | > 100 | > 100 | > 10 | 0.3 | 5.5
COc1nc(ONC(=O)OCc2ccccc2)nc2c1ncn2[C@@H]1O[C@H](CO)[C@@H](O)[C@@]1(C)O | > 100 | > 100 | > 100 | > 10 | > 10 | > 10
CONc1nc(N)nc2c1ncn2[C@@H]1O[C@H](CO)[C@@H](O)[C@@]1(C)O | > 100 | > 100 | > 100 | > 10 | > 10 | > 10
COc1nc(Cl)nc2c1ncn2[C@@H]1O[C@H](CO)[C@@H](O)[C@@]1(C)O | > 100 | > 100 | > 100 | > 10 | > 10 | > 10
CCOC(=O)[C@H](C)NP(=O)(OC[C@H]1O[C@@H](n2cnc3c(NOC)nc(N)nc32)[C@](C)(O)[C@@H]1O)Oc1ccccc1 (some centres not stated) | 32 | > 100 | > 100 | > 10 | 0.3 | 1
CCOC(=O)[C@H](C)NP(=O)(OC[C@H]1O[C@@H](n2cnc3c(N)nc(O)nc32)[C@](C)(O)[C@@H]1O)Oc1ccccc1 (some centres not stated) | > 100 | > 100 | > 100 | > 10 | > 10 | > 10
CCOC(=O)[C@H](C)NP(=O)(OC[C@H]1O[C@@H](n2cnc3c(N)nc(NOC)nc32)[C@](C)(O)[C@@H]1O)Oc1ccccc1 (some centres not stated) | > 100 | > 100 | 18 | > 10 | > 10 | > 10
CCOC(=O)[C@H](C)NP(=O)(OC[C@H]1O[C@@H](n2cnc3c(OC)nc(O)nc32)[C@](C)(O)[C@@H]1O)Oc1ccccc1 (some centres not stated) | > 100 | > 100 | > 100 | > 10 | > 10 | > 10
C[C@@]1(O)[C@H](O)[C@@H](CO)O[C@H]1n1cnc2c(N)nc(O)nc21 | > 100 | > 100 | > 100 | > 10 | > 10 | > 10
CONc1nc(N)c2ncn([C@@H]3O[C@H](CO)[C@@H](O)[C@@]3(C)O)c2n1 | > 100 | > 100 | > 100 | > 10 | > 10 | > 10
CC(C)(CO)C(=O)SCCOP(=O)(NCc1ccccc1)OC[C@H]1O[C@@H](n2cnc3c(=O)[nH]c(N)nc32)[C@](C)(O)[C@@H]1O (some centres not stated) | > 100 | > 100 | > 100 | > 100 | 0.3 | 0.9
COc1nc(OC)c2ncn([C@@H]3O[C@H](CO)[C@@H](O)[C@@]3(C)O)c2n1 | > 100 | > 100 | > 100 | > 10 | > 10 | > 10
CCOC(=O)[C@H](C)NP(=O)(OC[C@H]1O[C@@H](n2cnc3c(OC)nc(Cl)nc32)[C@](C)(O)[C@@H]1O)Oc1ccccc1 (some centres not stated) | > 100 | > 100 | > 100 | > 10 | 6.3 | 9.9
CCOC(=O)[C@H](C)NP(=O)(OC[C@H]1O[C@@H](n2cnc3c(OC)nc(ONC(=O)OCc4ccccc4)nc32)[C@](C)(O)[C@@H]1O)Oc1ccccc1 (some centres not stated) | 24 | > 100 | > 100 | > 33 | 4.1 | 9.2
CCOC(=O)[C@H](C)NP(=O)(OC[C@H]1O[C@@H](n2cnc3c(N)nc(ONC(=O)OCc4ccccc4)nc32)[C@](C)(O)[C@@H]1O)Oc1ccccc1 (some centres not stated) | > 100 | > 100 | > 100 | > 33 | 4.8 | 10
C[C@@]1(O)[C@H](O)[C@@H](CO)O[C@H]1n1cnc2c(N=[N+]=[N-])nc(N)nc21 | > 100 | > 100 | > 100 | > 10 | > 10 | > 10
C[C@@]1(O)[C@H](O)[C@@H](CO)O[C@H]1n1cnc2c(ONC(=O)OCc3ccccc3)nc(N)nc21 | > 100 | > 100 | > 100 | > 10 | 2.4 | 8
COc1nc(N)c2ncn([C@@H]3O[C@H](CO)[C@@H](O)[C@@]3(C)O)c2n1 | > 100 | > 100 | > 100 | > 10 | > 10 | > 10
CCOP(=O)(OCC)c1nc(N)nc2c1ncn2[C@@H]1O[C@H](CO)[C@@H](O)[C@@]1(C)O | > 100 | > 100 | > 100 | > 10 | > 10 | > 10
COc1nc(O)nc2c1ncn2[C@@H]1O[C@H](CO)[C@@H](O)[C@@]1(C)O | > 100 | > 100 | > 100 | > 10 | > 10 | > 10
CCOC(=O)[C@H](C)NP(=O)(OC[C@H]1O[C@@H](n2cnc3c(N=[N+]=[N-])nc(N)nc32)[C@](C)(O)[C@@H]1O)Oc1ccccc1 (some centres not stated) | > 100 | > 100 | > 100 | > 10 | 2.4 | 7.7
C[C@@]1(O)[C@H](O)[C@@H](CO)O[C@H]1n1cnc2c(N)nc(Cl)nc21 | > 100 | > 100 | > 100 | > 10 | > 10 | > 10
C[C@@]1(O)[C@H](O)[C@@H](CO)O[C@H]1n1cnc2c(N)nc(ONC(=O)OCc3ccccc3)nc21 | > 100 | > 100 | > 100 | > 10 | > 10 | > 10
CCOC(=O)[C@H](C)NP(=O)(OC[C@H]1O[C@@H](n2cnc3c(N)nc(Cl)nc32)[C@](C)(O)[C@@H]1O)Oc1ccccc1 (some centres not stated) | > 100 | > 100 | > 100 | > 10 | 1.7 | 5.3
C=C(OCC)c1nc(N)nc2c1ncn2[C@@H]1O[C@H](CO)[C@@H](O)[C@@]1(C)O | > 100 | > 100 | > 100 | > 10 | > 10 | > 10
